Measured values: ChEMBL document CHEMBL3102741, “A novel 2,3-diphenyl-4H-pyrido[1,2-a]pyrimidin-4-one derivative inhibits endothelial cell dysfunction and smooth muscle cell proliferation/activation” (Eur J Med Chem, 2014)
Active and inactive are the calls of the source. The rule behind the calls is not given here.

How the values were obtained:
HUVEC [1] = experiment: Antiinflammatory activity in HUVEC assessed as inhibition of TNF-alpha-induced VCAM1 expression incubated for 1 hr prior to TNF-alpha challenge measured after overnight incubation by enzyme immunoassay method; format: functional, Homo sapiens
Outline: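 Confluent HUVECs in 96-well plates were pre-treated 1 h with compound (25 µM), then stimulated with TNF-α 10 ng/mL overnight. Cell-surface VCAM-1 was measured by cell-surface enzyme immunoassay. Three independent experiments, each with n = 8 replicates.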

HUVEC [2] = experiment: Cytotoxicity against HUVEC assessed as cell viability up to 50 uM after 24 to 72 hrs by WST-1 assay; format: cell-based; details: human
Outline: (§1)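 HUVECs were exposed to compound (10, 25, 50 µM; 0.1% DMSO vehicle) for 24 h or 72 h. WST-1 premix was added for a further 2 h, and formazan absorbance was read at 450 nm as a measure of mitochondrial dehydrogenase activity. Three independent experiments, each with n = 6 replicates.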

HUVEC [3] = experiment: Cytotoxicity against HUVEC assessed as cell viability at 10 uM after 24 to 72 hrs by WST-1 assay relative to untreated control; format: cell-based; details: human
Outline: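 HUVECs (used up to fifth passage from primary culture) in 96-well plates exposed to compound for 24 h or 72 h, DMSO final ≤0.1% as vehicle; WST-1 premix added for further 2 h, absorbance at 450 nm; viability relative to untreated cells. Morphology also checked by phase-contrast microscopy. Mean of three independent experiments, each n = 6 replicates.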

HUVEC [4] = experiment: Cytotoxicity against HUVEC assessed as cell viability at 10 to 50 uM after 24 to 72 hrs by WST-1 assay relative to untreated control; format: cell-based; details: human; outline: as §1
HUVEC [5] = experiment: Cytotoxicity against HUVEC assessed as cell detachment at 10 to 50 uM after 72 hrs by phase-contrast microscopy; format: cell-based; details: human
Outline: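 After 72 h of treatment with compound at concentrations up to 50 µM, HUVEC morphology was examined by phase-contrast microscopy.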

[6] = target: Matrix metalloproteinase-9 (Homo sapiens) (UniProt P14780); experiment: Inhibition of PMA-induced MMP9 activity in HAoSMC at 25 uM after 24 hrs by gelatin zymography relative to control
Sequence of Matrix metalloproteinase-9 (Homo sapiens) (P14780 whole entry): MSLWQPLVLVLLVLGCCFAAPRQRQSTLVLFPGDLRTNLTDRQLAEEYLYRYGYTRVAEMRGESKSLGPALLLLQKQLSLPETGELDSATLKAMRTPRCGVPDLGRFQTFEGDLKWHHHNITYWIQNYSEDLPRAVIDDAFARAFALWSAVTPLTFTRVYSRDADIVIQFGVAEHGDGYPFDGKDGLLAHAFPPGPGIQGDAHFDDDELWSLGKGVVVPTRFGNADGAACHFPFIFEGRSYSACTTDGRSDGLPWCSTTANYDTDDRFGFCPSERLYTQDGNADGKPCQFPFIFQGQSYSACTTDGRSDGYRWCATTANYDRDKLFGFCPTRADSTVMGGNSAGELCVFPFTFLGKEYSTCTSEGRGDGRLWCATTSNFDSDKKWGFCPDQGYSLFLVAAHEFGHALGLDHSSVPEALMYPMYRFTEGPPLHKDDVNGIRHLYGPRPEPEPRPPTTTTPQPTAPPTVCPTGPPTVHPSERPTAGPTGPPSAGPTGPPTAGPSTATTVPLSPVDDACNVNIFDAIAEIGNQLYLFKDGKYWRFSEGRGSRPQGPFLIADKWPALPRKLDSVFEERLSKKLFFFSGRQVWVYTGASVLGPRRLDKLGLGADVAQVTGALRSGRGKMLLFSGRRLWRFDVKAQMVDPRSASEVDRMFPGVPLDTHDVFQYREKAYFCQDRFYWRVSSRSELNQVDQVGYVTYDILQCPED
Outline: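 HAoSMCs were treated with PMA 10 nM in serum-free medium, with or without compound (10, 25 µM), for 24 h. Conditioned medium ([…]) was run on 11% SDS-PAGE containing 0.1% gelatin at 125 V and 4 °C. Gels were washed in Triton X-100, incubated 24 h at 37 °C in Tris pH 7.5/CaCl2 buffer, and Coomassie-stained. Lysis bands were quantified by densitometry.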

Homo sapiens [7] = species: Homo sapiens; experiment: Antiinflammatory activity in HAoSMC assessed as inhibition of PMA-induced MMP-9 mRNA expression at 10 to 25 uM incubated for 1 hr prior to PMA challenge measured after overnight incubation by RT-PCR analysis; format: functional
Outline: (§2)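 Confluent cells (HAoSMCs at passages 20–30, HUVECs up to fifth passage) were pre-treated 1 h with compound (1, 10, 25 µM) or 0.1% DMSO, then stimulated with PMA 10 nM, PDGF-BB 20 ng/mL or TNF-α 10 ng/mL overnight. Total RNA was extracted and RT-PCR run with GAPDH co-amplified. Bands were quantified by densitometry and normalized to GAPDH. Three determinations.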

[8] = target: T1, Prostaglandin G/H synthase 2 (Homo sapiens) (UniProt P35354); experiment: Inhibition of COX2 in HAoSMC assessed as PMA-induced PGE2 production at 1 to 25 uM incubated for 1 hr prior to PMA challenge measured after overnight incubation by competitive enzyme immunoassay
T1 sequence (whole entry): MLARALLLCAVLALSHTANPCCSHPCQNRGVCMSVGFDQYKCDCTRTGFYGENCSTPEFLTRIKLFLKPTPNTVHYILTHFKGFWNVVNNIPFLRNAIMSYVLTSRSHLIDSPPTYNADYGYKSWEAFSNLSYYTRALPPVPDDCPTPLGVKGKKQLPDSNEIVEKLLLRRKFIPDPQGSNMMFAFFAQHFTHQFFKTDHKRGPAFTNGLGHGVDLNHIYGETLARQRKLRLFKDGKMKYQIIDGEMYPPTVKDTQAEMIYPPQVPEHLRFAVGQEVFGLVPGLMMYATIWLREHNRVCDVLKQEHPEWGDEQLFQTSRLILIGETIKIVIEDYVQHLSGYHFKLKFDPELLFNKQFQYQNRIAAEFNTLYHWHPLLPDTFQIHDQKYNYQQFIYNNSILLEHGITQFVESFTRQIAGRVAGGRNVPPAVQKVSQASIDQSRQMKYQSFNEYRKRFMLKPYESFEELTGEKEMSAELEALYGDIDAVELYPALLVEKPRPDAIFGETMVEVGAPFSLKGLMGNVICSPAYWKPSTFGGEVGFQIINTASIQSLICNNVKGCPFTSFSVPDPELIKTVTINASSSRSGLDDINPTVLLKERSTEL
Outline: (§3)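 Cells were pre-treated 1 h with compound (1–25 µM), then stimulated overnight with PMA 10 nM (HAoSMCs) or TNF-α 10 ng/mL (HUVECs). Conditioned medium was centrifuged, and PGE2 and PGI2 (as 6-keto-PGF1α) were measured by competitive EIA in pg/mL. Three independent experiments in duplicate.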

Homo sapiens [9] = species: Homo sapiens; experiment: Inhibition of PMA-induced COX-2 mRNA expression in HAoSMC at 1 to 25 uM incubated for 1 hr prior to PMA challenge measured after overnight incubation by RT-PCR analysis relative to control; format: functional; outline: as §2
Homo sapiens [10] = species: Homo sapiens; experiment: Inhibition of PMA-induced COX-2 protein expression in HAoSMC at 1 to 25 uM incubated for 1 hr prior to PMA challenge measured after overnight incubation by EIA assay relative to control; format: functional
Outline: (§4)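 Cells were pre-treated 1 h with compound, then stimulated overnight with PMA 10 nM, TNF-α 10 ng/mL (HUVECs) or PDGF-BB 20 ng/mL (HAoSMCs). Monolayers were fixed and permeabilized in cold acetone on ice for 2 min. They were probed with goat anti-COX-2 and then HRP anti-goat IgG, developed with TMB for 30 min, stopped with 0.18 M H2SO4, and read at 450 nm. Three experiments, n = 6 each.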

Homo sapiens [11] = species: Homo sapiens; experiment: Inhibition of PDGF-BB-induced COX-2 mRNA expression in HAoSMC at 1 to 25 uM incubated for 1 hr prior to PDGF-BB challenge measured after overnight incubation by RT-PCR analysis relative to control; format: functional; outline: as §2
Homo sapiens [12] = species: Homo sapiens; experiment: Inhibition of PDGF-BB-induced COX-2 protein expression in HAoSMC incubated for 1 hr prior to PDGF-BB challenge measured after overnight incubation by EIA assay relative to control; format: functional; outline: as §4
[13] = target: T1, Prostaglandin G/H synthase 2 (Homo sapiens); experiment: Inhibition of COX2 in HUVEC assessed as TNF-alpha-induced PGI2 production at 1 to 25 uM incubated for 1 hr prior to TNF-alpha challenge measured after overnight incubation by competitive enzyme immunoassay; outline: as §3
[14] = target: T1, Prostaglandin G/H synthase 2 (Homo sapiens); experiment: Inhibition of COX2 in HUVEC assessed as TNF-alpha-induced PGE2 production at 1 to 25 uM incubated for 1 hr prior to TNF-alpha challenge measured after overnight incubation by competitive enzyme immunoassay; outline: as §3
HUVEC [15] = experiment: Effect on TNF-alpha-induced COX-2 mRNA expression in HUVEC at 1 to 25 uM incubated for 1 hr prior to TNF-alpha challenge measured after overnight incubation by RT-PCR analysis relative to control; format: ADME, cell-based; details: human; outline: as §2
HUVEC [16] = experiment: Effect on PMA-induced COX-2 mRNA expression in HUVEC at 1 to 25 uM incubated for 1 hr prior to PMA challenge measured after overnight incubation by RT-PCR analysis relative to control; format: ADME, cell-based; details: human; outline: as §2
HUVEC [17] = experiment: Effect on TNF-alpha-induced COX-2 protein expression in HUVEC at 1 to 25 uM incubated for 1 hr prior to TNF-alpha challenge measured after overnight incubation by EIA assay relative to control; format: ADME, cell-based; details: human; outline: as §4
HUVEC [18] = experiment: Effect on PMA-induced COX-2 protein expression in HUVEC at 1 to 25 uM incubated for 1 hr prior to PMA challenge measured after overnight incubation by EIA assay relative to control; format: ADME, cell-based; details: human; outline: as §4
HUVEC [19] = experiment: Cytotoxicity against HUVEC assessed as inhibition of ECGF-induced cell growth at 1 to 25 uM incubated for 1 hr prior to ECGF challenge measured after 48 hrs by BrdU incorporation assay relative to control; format: cell-based; details: human
Outline: (§5)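 Cells at about 70% confluence were serum-starved overnight, pre-treated 1 h with compound (1–25 µM), then grown with or without PDGF-BB (HAoSMCs) or ECGF (HUVECs), each at 20 ng/mL, for 48 h. Cells were BrdU-labelled, fixed and immunostained, and absorbance was read at 450 nm. Three experiments, n = 8 each.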

Homo sapiens [20] = species: Homo sapiens; experiment: Cytotoxicity against HAoSMC assessed as inhibition of PDGF-BB-induced cell growth incubated for 1 hr prior to PDGF-BB challenge measured after 48 hrs by BrdU incorporation assay; format: functional; outline: as §5
HUVEC [21] = experiment: Antiinflammatory activity in HUVEC assessed as reduction in TNF-alpha-induced VCAM1 mRNA expression at 10 to 25 uM incubated for 1 hr prior to TNF-alpha challenge measured after 4 hrs by RT-PCR analysis relative to control; format: functional, cell-based; details: Homo sapiens
Outline: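 HUVECs were pre-treated 1 h with compound, then exposed to TNF-α 10 ng/mL for 4 h. Total RNA was extracted and VCAM-1 with GAPDH amplified by RT-PCR (VCAM-1 30 cycles, 55 °C annealing). Bands were quantified by densitometry and normalized to GAPDH. Mean ± SEM of three determinations.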

HUVEC [22] = experiment: Cytotoxicity against HUVEC at 1 to 25 uM after 48 hrs by BrdU incorporation assay relative to untreated control; details: human

| SMILES | inhibition (INH) (HUVEC [1]) [%] | Activity (HUVEC [2]) | Activity (HUVEC [4]) | Activity (HUVEC [5]) | other results |
| --- | --- | --- | --- | --- | --- |
| COc1ccc(-c2c(-c3ccc(OC)c(OC)c3)nc3ccccn3c2=O)cc1 | 10.3 | Non-toxic |  |  |  |
| O=c1c(O)c(-c2ccc(O)c(O)c2)oc2cc(O)cc(O)c12 [QUERCETIN] |  |  | Toxic | Toxic | Activity (HUVEC [3]): Toxic |
| O=c1c(-c2ccccc2)c(-c2ccccc2)nc2ccccn12 | 8.5 | Non-toxic |  |  |  |
| O=c1cc(-c2ccc(O)cc2)oc2cc(O)cc(O)c12 [APIGENIN] |  |  | Toxic | Toxic | Activity (HUVEC [3]): Toxic |
| COc1ccc(-c2nc3ccccn3c(=O)c2-c2ccccc2)cc1 | 8.9 | Non-toxic |  |  |  |
| COc1ccc(-c2c(-c3ccccc3)nc3ccccn3c2=O)cc1 | 12 | Non-toxic |  |  |  |
| COc1ccc(-c2nc3ccccn3c(=O)c2-c2ccc(OC)c(OC)c2)cc1 | 15 | Non-toxic |  |  |  |
| COc1ccc(-c2nc3ccccn3c(=O)c2-c2ccccc2)cc1OC | 37 | Non-toxic | Non-toxic | Non-toxic | inhibition [6]: Active; inhibition (Homo sapiens [7]): Active; inhibition [8]: Active; inhibition (Homo sapiens [9]): Active; inhibition (Homo sapiens [10]): Active; inhibition (Homo sapiens [11]): Active; inhibition (Homo sapiens [12]): Dose-dependent effect; inhibition [13]: inactive; inhibition [14]: inactive; Activity (HUVEC [15]): Non-toxic; Activity (HUVEC [16]): Non-toxic; Activity (HUVEC [17]): Non-toxic; Activity (HUVEC [18]): Non-toxic; Activity (HUVEC [19]): Non-toxic; inhibition (Homo sapiens [20]): Dose-dependent effect; inhibition (HUVEC [21]): Active; inhibition (HUVEC [1]; Homo sapiens): Dose-dependent effect; Activity (HUVEC [22]): Non-toxic |
| COc1ccc(-c2c(-c3ccccc3)nc3ccccn3c2=O)cc1OC | 12 | Non-toxic |  |  |  |
| COc1ccc(-c2nc3ccccn3c(=O)c2-c2ccc(OC)cc2)cc1 | 9.6 | Non-toxic |  |  |  |
